Only some compounds are listed: those with a hit (about 3.5% of all), similar ones and a draw of the others.
MrgX1 agonist – activates human MrgX1 receptor signaling. Q96LB2. MrgX1-HEK293 cells, Fluo-4 calcium fluorescence, agonist mode; stronger effect = higher value. B-score at 10 µM. 310,000 compounds, 0.44% hits;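 active = calcium response B-score plate-corrected fluorescence ratio at least 3 library SD, with starting fluorescence B-score inside 5 SD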
Target sequence (Q96LB2 whole entry, looked up): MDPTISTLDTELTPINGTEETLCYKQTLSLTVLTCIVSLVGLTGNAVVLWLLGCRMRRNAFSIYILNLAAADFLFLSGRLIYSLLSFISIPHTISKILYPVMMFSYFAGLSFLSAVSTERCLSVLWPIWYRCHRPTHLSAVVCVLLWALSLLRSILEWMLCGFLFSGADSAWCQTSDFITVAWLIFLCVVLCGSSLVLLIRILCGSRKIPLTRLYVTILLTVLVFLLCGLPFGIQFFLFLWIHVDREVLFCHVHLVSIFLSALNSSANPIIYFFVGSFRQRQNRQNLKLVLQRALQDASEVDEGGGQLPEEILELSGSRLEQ
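Test system: HEK293 cells stably expressing human MrgX1 receptor; Input: fifteen thousand cells per well; Dosing: compound delivered in addition one of three; Schedule: overnight seeding, then 1 h dark dye loading; Technique: Fluo-4 NW calcium fluorescence; Measure: B-scored fluorescence response ratio; Controls: positive and negative controls per plate.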
MrgX1 PAM – human MrgX1 positive allosteric modulation, primary screen | Q96LB2 | MrgX1-HEK293, Fluo-4 calcium flux, FDSS; stronger effect = higher value | B-score at 10 µM | 310,000 compounds, 0.63% hits;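 active = plate-corrected calcium response at least 3 library SD above typical, normal starting fluorescence, not activating the receptor alone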;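 note: compound read alongside a low EC10 to EC30 dose of BAM8-22 agonist; peak minus trough fluorescence over baseline measured at the second addition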
MrgX1 antagonist – human MrgX1 receptor antagonism, primary screen | MRGX1-HEK293 calcium flux, Fluo-4, BAM8-22 antagonism; stronger effect = lower value | AID 588676 | B-score at 10 µM | 310,000 compounds, 1.3% hits;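 active = calcium-response B-score plate-corrected more than 3 library SD below zero, starting fluorescence within 5 deviations, no agonist response on first addition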;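 note: peak minus trough fluorescence over baseline after final BAM8-22 challenge near maximal dose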
RGS4 act – potentiators or activators of RGS4; HEK293 M3R/inducible RGS4, carbachol calcium flux Fluo4; stronger effect = lower value; B-score at 10 µM; 310,000 compounds, 0.92% hits;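 active = B-score of the integrated calcium signal more than 4 SD below the library mean, with starting fluorescence not abnormally high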;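 note: negative B-score means reduced calcium response which marks RGS4 activation or potentiation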
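Material: Inducible-RGS4 HEK293 cells carrying M3 receptor; also added: carbachol at ECmax as muscarinic agonist stimulus; incubation: compound preincubation 20 min at room temperature before agonist; signal: Fluo4-AM (2 µM) calcium-flux fluorescence, kinetic read; measure: integrated calcium ratio converted to B score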
RGS4 inh – inhibitors of human RGS4; P49798; HEK293 M3R/RGS4 inducible, Fluo-4 calcium flux; stronger effect = higher value; triggered by carbachol at its EC20; B-score at 10 µM; 310,000 compounds, 0.45% hits;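 active = B-score, a plate-corrected calcium signal, over three deviations above library mean, with baseline fluorescence within five deviations of library mean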;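 note: RGS4 expression induced by doxycycline in cells with stable M3 receptor; B-score is computed from the integrated fluorescence ratio over baseline after carbachol; higher B-score means a larger calcium signal and so more RGS4 inhibition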
Target sequence (P49798 whole entry, looked up): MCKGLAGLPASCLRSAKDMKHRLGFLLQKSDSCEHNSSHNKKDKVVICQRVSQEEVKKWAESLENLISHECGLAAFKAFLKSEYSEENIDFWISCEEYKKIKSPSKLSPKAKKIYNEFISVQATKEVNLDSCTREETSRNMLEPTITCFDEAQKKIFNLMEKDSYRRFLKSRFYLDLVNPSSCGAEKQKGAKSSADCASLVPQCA
MrgX1 antag conf – human MrgX1 receptor antagonism, re-confirmation screen; 2,300 compounds, 19% hits; MrgX1-HEK293, BAM8-22 calcium flux, Fluo-4; stronger effect = lower value; AID 602420; shares compounds with MrgX1 antagonist; remaining BAM8-22 calcium response % of control (stronger effect = lower value), % at 10 µM;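 active = remaining agonist calcium response no higher than 100% minus 3 SD of agonist-only control wells, with starting fluorescence near control levels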;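 note: agonist BAM8-22 given at a near maximal EC90 to ECmax level; peak minus minimum fluorescence divided by baseline after agonist addition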
HEK293 Ca flux – counter-screen for MrgX1 antagonists: effect in parental HEK293 cells | 4,000 compounds, 2% hits | shares compounds with MrgX1 antagonist | Fluo-4 calcium fluorescence, FDSS | fluorescence ratio F(max-min)/F0 at 10 µM;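 active = duplicate-averaged calcium fluorescence ratio at least three times the standard deviation of buffer wells, a nonspecific response in parental cells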
HEK293 Ca counter – activity in parental HEK293 cells without MrgX1; shares compounds with MrgX1 antagonist; parental HEK293 calcium flux, Fluo-4 fluorescence ratio; stronger effect = higher value; fluorescence ratio F(max-min)/F0 at 10 µM; 4,000 compounds, 0.4% hits;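 active = calcium fluorescence ratio, averaged over duplicates, at least 3 SD of the buffer-well ratio, meaning a nonspecific response in receptor-free cells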;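 note: untransfected parental HEK293 lacking MrgX1 used as counterscreen for MrgX1 allosteric activators; fluorescence change taken during the second addition on a kinetic imager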
HEK293 Ca cntr2 – counter-screen for MrgX1 activators: effect in parental HEK293 cells; 4,000 compounds, 8.7% hits; shares compounds with MrgX1 antagonist; fluorescence ratio F(max-min)/F0 at 10 µM; AID 624115; Fluo-4 calcium fluorescence (FDSS); stronger effect = higher value;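 active = calcium fluorescence ratio at least three times the spread of buffer wells, meaning a non-specific response in parental cells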
Numbers without * were called inactive; i = inactive; . = no result given.

SMILES	MrgX1 agonist	MrgX1 PAM	MrgX1 antagonist	RGS4 act	RGS4 inh	MrgX1 antag conf	HEK293 Ca flux	HEK293 Ca counter	HEK293 Ca cntr2
COc1ccc(C(O)C(CN2CCOCC2)c2ccccc2)cc1F (centres undefined)	i	i	-5.56*	i	i	i	i	i	i
CC1CN(c2nc3ccccn3c(=O)c2/C=C(\C#N)C(=O)N2CCOCC2)CC(C)O1 (centres undefined)	i	i	i	i	i	.	.	.	.
Cn1c(N2CCN(C(=O)Nc3ccc(F)cc3)CC2)nc2ccccc21	i	i	i	i	i	.	.	.	.
COc1cc(OC)c(/C=N/n2c(C)nnc2C)c(OC)c1	i	i	-4.78*	i	i	i	i	i	i
CC(=O)Oc1c(S(=O)(=O)c2ccc(C)cc2)c(C)nn1C(C)(C)C	i	i	i	i	i	.	.	.	.
Cc1ccc(NC(=O)Nc2nnc(-c3ccncc3)s2)cc1C	i	i	-6.11*	i	i	64.0%*	i	i	i
COc1ccc(-c2cc(C(=O)N3CCCCCC3)c3ccccc3n2)c(OC)c1	i	i	i	i	i	.	.	.	.
Cc1cc2cccc(C)c2nc1SCC(=O)N(C)c1nc(-c2ccccc2)cs1	i	i	i	i	i	.	.	.	.
CC1Cc2ccccc2N1C(=O)c1ccc(N2CCCCC2)c([N+](=O)[O-])c1 (centres undefined)	i	i	-10.9*	i	i	i	i	i	i
OC(CC#CCN1CCCC1)(c1ccccc1)c1ccccc1	i	i	i	i	i	.	.	.	.
CCOc1ccc(S(=O)(=O)Nc2ccc(S(=O)(=O)N3CCCCC3)cc2)cc1	i	i	-5.33*	i	i	i	i	i	i
O=C(Nc1cccc2ccccc12)OCc1cncs1	i	i	i	i	i	.	.	.	.
CNC(=S)N(Cc1ccc2c(c1)OCO2)C1CC(=O)N(c2ccccc2)C1=O (centres undefined)	i	i	i	i	i	.	.	.	.
O=C(NCCCCCCNC(=O)c1ccncc1)c1ccncc1	i	i	i	i	i	.	.	.	.
Cc1cccc2cc3c(N)c(C(=O)N4CCc5ccccc54)sc3nc12	i	i	-8.38*	i	i	i	0.48*	i	58.5*
Cc1ncsc1CCOC(=O)C1C2CC3CC(C2)CC1C3 (centres undefined)	i	i	i	i	i	.	.	.	.
COc1ccc(NC(=O)CN(Cc2ccccc2)S(C)(=O)=O)c(OC)c1	i	i	i	i	i	.	.	.	.
Cc1cccc(NC(=S)Nc2c(C)n(C)n(-c3ccccc3)c2=O)c1C	i	i	-18.1*	i	i	i	i	i	i
CCOC(=O)c1c(-c2ccccc2)oc2ccc(OCC)cc12	i	i	i	i	i	.	.	.	.
O=c1c(NCCc2ccccc2)c(-c2ccccc2)c1=O	i	i	i	i	i	.	.	.	.
CCn1nnc2cc(C(=O)Nc3cc(OC)cc(OC)c3)ccc21	i	i	-8.75*	i	i	i	i	i	i
Cc1ccc(OCC(=O)Nn2c(C)nc3ccccc3c2=O)c(C(C)C)c1	i	i	-11.2*	i	i	i	i	i	i
